Source: ChEMBL document CHEMBL3751743, “Synthesis and anti-cancer screening of novel heterocyclic-(2H)-1,2,3-triazoles as potential anti-cancer agents” (Medchemcomm, 2015)
Active and inactive are the calls of the source. The rule behind the calls is not given here.

Legend:
[1] = Cytotoxicity against human DU145 cells after 48 hrs by SRB assay; type: functional; details: DU-145, 48 h
How it was run: (§1)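 NCI-60 five-dose screen: compounds dissolved in DMSO/H2O, tested at five 10-fold dilutions (10^-4 to 10^-8 M) for 48 h. Growth measured by sulforhodamine B optical density at time zero and after 48 h drug or vehicle exposure. Percentage growth calculated relative to control. GI50 is the molar concentration giving 50% reduction in net cell growth versus day-0 cell numbers.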

MCF7 = test: Cytotoxicity against human MCF7 cells after 48 hrs by SRB assay; type: functional; details: MCF7, 48 h; how it was run: as §1
MDA-MB-231 = test: Cytotoxicity against human MDA-MB-231 cells after 48 hrs by SRB assay; type: functional; details: MDA-MB-231, 48 h; how it was run: as §1
[2] = Cytotoxicity against human Hs 578T cells after 48 hrs by SRB assay; type: functional; how it was run: as §1
[3] = Cytotoxicity against human BT549 cells after 48 hrs by SRB assay; type: functional; details: BT-549, 48 h; how it was run: as §1
T47D = test: Cytotoxicity against human T47D cells after 48 hrs by SRB assay; type: functional
How it was run: (§2)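 NCI-60 five-dose screen. Compounds dissolved in DMSO/H2O and tested at five 10-fold dilutions (10^-4 to 10^-8 M) for 48 h. Growth read by sulforhodamine B optical density at time zero and after 48 h of exposure to compound or vehicle. Percent growth calculated against control. GI50 is the molar concentration giving 50% reduction in net cell growth relative to cell number on day 0.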

MDA-MB-468 = test: Cytotoxicity against human MDA-MB-468 cells after 48 hrs by SRB assay; type: functional; details: MDA-MB-468, 48 h; how it was run: as §1
Tubulin (Sus scrofa) = Tubulin (Sus scrofa) (UniProt P02554+P02550); test: Inhibition of porcine brain tubulin polymerization at 200 uM by spectrophotometric analysis
Chain of Tubulin (Sus scrofa) (P02550 whole entry, looked up): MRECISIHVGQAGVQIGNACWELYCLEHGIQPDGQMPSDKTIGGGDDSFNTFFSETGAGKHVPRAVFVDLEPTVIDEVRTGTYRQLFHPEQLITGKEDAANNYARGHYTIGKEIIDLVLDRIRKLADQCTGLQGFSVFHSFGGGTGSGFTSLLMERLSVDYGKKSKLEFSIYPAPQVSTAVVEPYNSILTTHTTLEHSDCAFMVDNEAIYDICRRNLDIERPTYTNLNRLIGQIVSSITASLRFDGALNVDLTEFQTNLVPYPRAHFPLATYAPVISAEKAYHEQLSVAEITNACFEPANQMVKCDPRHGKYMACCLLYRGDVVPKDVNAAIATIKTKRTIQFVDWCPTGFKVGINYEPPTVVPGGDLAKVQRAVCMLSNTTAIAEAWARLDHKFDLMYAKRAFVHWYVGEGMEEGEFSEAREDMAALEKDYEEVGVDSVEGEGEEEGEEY
Chain of Tubulin (Sus scrofa) (P02554 whole entry, looked up): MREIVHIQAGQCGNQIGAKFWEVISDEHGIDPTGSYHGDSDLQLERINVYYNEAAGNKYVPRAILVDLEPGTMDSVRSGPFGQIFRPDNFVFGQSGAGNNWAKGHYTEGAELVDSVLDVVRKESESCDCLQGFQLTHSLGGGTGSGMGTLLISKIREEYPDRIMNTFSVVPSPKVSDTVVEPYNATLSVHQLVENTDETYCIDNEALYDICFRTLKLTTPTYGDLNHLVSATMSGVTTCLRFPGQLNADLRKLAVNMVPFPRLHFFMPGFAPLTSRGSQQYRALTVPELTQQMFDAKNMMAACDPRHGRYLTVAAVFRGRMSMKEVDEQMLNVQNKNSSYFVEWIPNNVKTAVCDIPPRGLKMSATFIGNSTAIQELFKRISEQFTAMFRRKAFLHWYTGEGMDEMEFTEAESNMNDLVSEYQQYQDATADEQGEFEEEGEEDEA

CCRF-CEM = test: Cytotoxicity against human CCRF-CEM cells after 48 hrs by SRB assay; type: functional; how it was run: as §1
[4] = Cytotoxicity against human HL-60(TB) cells after 48 hrs by SRB assay; type: functional; details: HL-60, 48 h; how it was run: as §1
K562 = test: Cytotoxicity against human K562 cells after 48 hrs by SRB assay; type: functional; details: K562, 48 h; how it was run: as §1
[5] = Cytotoxicity against human MOLT4 cells after 48 hrs by SRB assay; type: functional; details: MOLT-4, 48 h; how it was run: as §1
[6] = Cytotoxicity against human RPMI8226 cells after 48 hrs by SRB assay; type: functional; details: RPMI-8226, 48 h; how it was run: as §1
A549 = test: Cytotoxicity against human A549 cells after 48 hrs by SRB assay; type: functional; details: A549, 48 h; how it was run: as §1
EKVX = test: Cytotoxicity against human EKVX cells after 48 hrs by SRB assay; type: functional
How it was run: (§3)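 NCI-60 five-dose screen: compounds in DMSO/H2O tested at 10^-4 to 10^-8 M (10-fold steps) for 48 h. Cell mass read by sulforhodamine B optical density at time zero and after exposure to compound or vehicle. GI50 is the concentration giving 50% reduction in net cell growth relative to day-0 cell numbers.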

[7] = Cytotoxicity against human HOP62 cells after 48 hrs by SRB assay; type: functional; details: HOP-62, 48 h; how it was run: as §3
[8] = Cytotoxicity against human HOP92 cells after 48 hrs by SRB assay; type: functional; details: HOP-92, 48 h; how it was run: as §1
NCI-H226 = test: Cytotoxicity against human NCI-H226 cells after 48 hrs by SRB assay; type: functional; details: NCI-H226, 48 h; how it was run: as §1
NCI-H23 = test: Cytotoxicity against human NCI-H23 cells after 48 hrs by SRB assay; type: functional; details: NCI-H23, 48 h; how it was run: as §1
NCI-H460 = test: Cytotoxicity against human NCI-H460 cells after 48 hrs by SRB assay; type: functional; details: NCI-H460, 48 h; how it was run: as §1
NCI-H522 = test: Cytotoxicity against human NCI-H522 cells after 48 hrs by SRB assay; type: functional; details: NCI-H522, 48 h; how it was run: as §1
[9] = Cytotoxicity against human COLO205 cells after 48 hrs by SRB assay; type: functional; details: COLO 205, 48 h; how it was run: as §1
[10] = Cytotoxicity against human HCC2998 cells after 48 hrs by SRB assay; type: functional; details: HCC 2998, 48 h; how it was run: as §1
[11] = Cytotoxicity against human HCT116 cells after 48 hrs by SRB assay; type: functional; details: HCT-116, 48 h; how it was run: as §1
[12] = Cytotoxicity against human HCT15 cells after 48 hrs by SRB assay; type: functional; details: HCT-15, 48 h; how it was run: as §1
HT-29 = test: Cytotoxicity against human HT-29 cells after 48 hrs by SRB assay; type: functional; details: HT-29, 48 h; how it was run: as §1
KM12 = test: Cytotoxicity against human KM12 cells after 48 hrs by SRB assay; type: functional; details: KM12, 48 h; how it was run: as §1
[13] = Cytotoxicity against human SW620 cells after 48 hrs by SRB assay; type: functional; details: SW-620, 48 h; how it was run: as §1
[14] = Cytotoxicity against human SF268 cells after 48 hrs by SRB assay; type: functional; details: SF-268, 48 h; how it was run: as §1
[15] = Cytotoxicity against human SF295 cells after 48 hrs by SRB assay; type: functional; details: SF-295, 48 h; how it was run: as §1
[16] = Cytotoxicity against human SF539 cells after 48 hrs by SRB assay; type: functional; details: SF-539, 48 h; how it was run: as §1
[17] = Cytotoxicity against human SNB19 cells after 48 hrs by SRB assay; type: functional; details: SNB-19, 48 h; how it was run: as §1
U-251 = test: Cytotoxicity against human U251 cells after 48 hrs by SRB assay; type: functional; details: U-251, 48 h; how it was run: as §2
[18] = Cytotoxicity against human LOXIMVI cells after 48 hrs by SRB assay; type: functional; details: LOX IMVI; how it was run: as §1
Malme-3M = test: Cytotoxicity against human MALME-3M cells after 48 hrs by SRB assay; type: functional; how it was run: as §3
M14 = test: Cytotoxicity against human M14 cells after 48 hrs by SRB assay; type: functional; details: M14, 48 h; how it was run: as §1
MDA-MB-435 = test: Cytotoxicity against human MDA-MB-435 cells after 48 hrs by SRB assay; type: functional; details: MDA-MB-435, 48 h; how it was run: as §1
SK-MEL-2 = test: Cytotoxicity against human SK-MEL-2 cells after 48 hrs by SRB assay; type: functional; details: SK-MEL-2, 48 h; how it was run: as §1
SK-MEL-28 = test: Cytotoxicity against human SK-MEL-28 cells after 48 hrs by SRB assay; type: functional; details: SK-MEL-28, 48 h; how it was run: as §1
SK-MEL-5 = test: Cytotoxicity against human SK-MEL-5 cells after 48 hrs by SRB assay; type: functional; details: SK-MEL-5, 48 h; how it was run: as §1
[19] = Cytotoxicity against human UACC257 cells after 48 hrs by SRB assay; type: functional; details: UACC-257, 48 h; how it was run: as §2
[20] = Cytotoxicity against human UACC62 cells after 48 hrs by SRB assay; type: functional; details: UACC-62, 48 h; how it was run: as §2
[21] = Cytotoxicity against human IGROV1 cells after 48 hrs by SRB assay; type: functional; details: IGROV-1, 48 h; how it was run: as §3
[22] = Cytotoxicity against human OVCAR3 cells after 48 hrs by SRB assay; type: functional; details: OVCAR-3, 48 h; how it was run: as §1
[23] = Cytotoxicity against human OVCAR5 cells after 48 hrs by SRB assay; type: functional; details: OVCAR-5, 48 h; how it was run: as §1
[24] = Cytotoxicity against human OVCAR8 cells after 48 hrs by SRB assay; type: functional; details: OVCAR-8, 48 h; how it was run: as §1
[25] = Cytotoxicity against human NCI-ADR-RES cells after 48 hrs by SRB assay; type: functional; how it was run: as §1
[26] = Cytotoxicity against human SKOV3 cells after 48 hrs by SRB assay; type: functional; details: SK-OV-3, 48 h; how it was run: as §1
786-0 = test: Cytotoxicity against human 786-0 cells after 48 hrs by SRB assay; type: functional; details: 786-0, 48 h; how it was run: as §1
A498 = test: Cytotoxicity against human A498 cells after 48 hrs by SRB assay; type: functional; details: A498, 48 h; how it was run: as §1
ACHN = test: Cytotoxicity against human ACHN cells after 48 hrs by SRB assay; type: functional; how it was run: as §1
[27] = Cytotoxicity against human Caki1 cells after 48 hrs by SRB assay; type: functional; details: CAKI-1, 48 h; how it was run: as §1
[28] = Cytotoxicity against human RXF393 cells after 48 hrs by SRB assay; type: functional; details: RXF 393, 48 h; how it was run: as §1
[29] = Cytotoxicity against human TK10 cells after 48 hrs by SRB assay; type: functional; details: TK-10, 48 h; how it was run: as §2
[30] = Cytotoxicity against human UO31 cells after 48 hrs by SRB assay; type: functional; details: UO-31, 48 h; how it was run: as §2
[31] = Cytotoxicity against human PC3 cells after 48 hrs by SRB assay; type: functional; details: PC-3, 48 h; how it was run: as §1

COc1cc(-c2nn(C)nc2-c2cc3ccccc3s2)cc(OC)c1OC
GI50 [1]: 0.263 µM | GI50 (MCF7): 0.04 µM | GI50 (MDA-MB-231): 1.6 µM | GI50 [2]: 0.27 µM | GI50 [3]: 0.422 µM | GI50 (T47D): > 100 µM | GI50 (MDA-MB-468): 0.082 µM | inhibition (Tubulin (Sus scrofa)): inactive | GI50 (CCRF-CEM): 0.22 µM | GI50 [4]: 0.048 µM | GI50 (K562): 0.042 µM | GI50 [5]: 0.333 µM | GI50 [6]: 0.362 µM | GI50 (A549): 0.167 µM | GI50 (EKVX): 0.466 µM | GI50 [7]: 0.553 µM | GI50 [8]: 0.08 µM | GI50 (NCI-H226): > 100 µM | GI50 (NCI-H23): 0.392 µM | GI50 (NCI-H460): 0.069 µM | GI50 (NCI-H522): 0.023 µM | GI50 [9]: 0.082 µM | GI50 [10]: 0.407 µM | GI50 [11]: 0.073 µM | GI50 [12]: 0.058 µM | GI50 (HT-29): 0.055 µM | GI50 (KM12): 0.054 µM | GI50 [13]: 0.063 µM | GI50 [14]: 0.63 µM | GI50 [15]: 0.036 µM | GI50 [16]: 0.149 µM | GI50 [17]: 0.254 µM | GI50 (U-251): 0.078 µM | GI50 [18]: 0.168 µM | GI50 (Malme-3M): 16.9 µM | GI50 (M14): 0.076 µM | GI50 (MDA-MB-435): 0.025 µM | GI50 (SK-MEL-2): 0.059 µM | GI50 (SK-MEL-28): 13 µM | GI50 (SK-MEL-5): 0.225 µM | GI50 [19]: 51.6 µM | GI50 [20]: 0.053 µM | GI50 [21]: 0.707 µM | GI50 [22]: 0.354 µM | GI50 [23]: 2.36 µM | GI50 [24]: 0.352 µM | GI50 [25]: 0.103 µM | GI50 [26]: 0.311 µM | GI50 (786-0): 0.312 µM | GI50 (A498): 0.041 µM | GI50 (ACHN): 0.294 µM | GI50 [27]: 3.77 µM | GI50 [28]: 0.286 µM | GI50 [29]: 0.578 µM | GI50 [30]: 0.744 µM | GI50 [31]: 0.077 µM
